Reference: ChEMBL document CHEMBL3779764, “Identification and Structure-Activity Relationships of Diarylhydrazides as Novel Potent and Selective Human Enterovirus Inhibitors” (J Med Chem, 2016)

What was measured:
[1] = Cytotoxicity against african green monkey Vero cells assessed as reduction in cell viability after 24 to 36 hrs by MTS-based CPE reduction assay; conditions: chlorocebus sabaeus
Outline: (§1)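 Noninfected Vero or RD cells exposed to serial compound dilutions under the CPE-assay conditions (37 °C, 24-36 h). Viability measured by MTS/PMS absorbance at 498 nm. CC50 is the concentration causing 50% death of noninfected cells.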

Enterovirus A71 [2] = experiment: Antiviral activity against Human enterovirus 71 infected in monkey African green Vero cells by MTS-based CPE reduction assay; format: functional, organism-based
Outline: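 Vero cells (5 × 10^5) seeded, then given serial compound dilutions plus 100 TCID50 EV71. Incubated at 37 °C for 24-36 h until complete CPE in the virus-infected, compound-free control. Viability read by MTS/PMS at 498 nm. EC50 is the concentration inhibiting virus-induced CPE by 50%. At least three repeats.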

[3] = Selectivity index, ratio of CC50 for african green monkey Vero cells to EC50 for Enterovirus 71; format: toxicity, cell-based; conditions: read-out: Ratio CC50/EC50
Outline: (§2)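 Selectivity index is CC50/EC50, both taken from MTS-based CPE reduction assays in the same cell line (Vero or RD).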

Enterovirus A71 [4] = experiment: Antiviral activity against Enterovirus 71 infected in human RD cells after 24 to 36 hrs by MTS-based CPE reduction assay; format: functional, organism-based
Outline: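 RD cells given serial compound dilutions with EV71. Incubated at 37 °C for 24-36 h until full CPE in the virus control. Viability read by MTS/PMS at 498 nm. EC50 is the concentration giving 50% inhibition of virus-induced CPE. At least three independent experiments.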

RD = experiment: Cytotoxicity against human RD cells assessed as reduction in cell viability after 24 to 36 hrs by MTS-based CPE reduction assay; format: functional; outline: as §1
[5] = Selectivity index, ratio of CC50 for human RD cells to EC50 for Enterovirus 71; format: toxicity, cell-based; conditions: read-out: Ratio CC50/EC50; outline: as §2
[6] = Enterovirus A, Vero, read-out: EC50
[7] = Enterovirus A, RD, read-out: EC50

SMILES | CC50 [1] | EC50 (Enterovirus A71 [2]; [6]) | selectivity ratio [3] | EC50 (Enterovirus A71 [4]; [7]) | CC50 (RD) | selectivity ratio [5] | EC50 (Enterovirus A71 [2]; vero) | EC50 (Enterovirus A71 [4]; rd)
Cc1cccc(Cl)c1NNC(=O)c1ccc(C(C)(C)C)cc1 | 49.2 µM | 0.79 µM | 62.3 | 0.97 µM | 63.2 µM | 65.1 |  | 
O=C(NNc1c(Br)cccc1Br)c1ccccc1 | > 216 µM | 0.86 µM | > 251 | 2.43 µM | > 216 µM | > 89.1 |  | 
CCOc1ccc(C(=O)NNc2c(Cl)cc(Cl)cc2Cl)cc1 |  | > 100 µM |  | > 100 µM |  |  |  | 
CN(C)c1ccc(C(=O)NNc2c(F)cccc2F)cc1 | > 275 µM | 17.9 µM | > 15.3 | 23.5 µM | > 275 µM | > 11.7 |  | 
CCc1ccc(C(=O)NNc2c(C)cccc2C)cc1 | 135 µM | 1.57 µM | 86.2 | 2.75 µM | 164 µM | 59.7 |  | 
Cc1ccc(C(=O)NNc2c(C)cccc2C)cc1 | > 315 µM | 5.31 µM | > 59.2 | 13.6 µM | > 315 µM | > 23.2 |  | 
CCc1ccc(C(=O)NNc2c(Br)cccc2Br)cc1 | > 201 µM | 0.93 µM | > 216 | 1.58 µM | > 201 µM | > 127 |  | 
COc1cccc(OC)c1NNC(=O)c1ccc(C(C)(C)C)cc1 | > 244 µM | 10.4 µM | > 23.4 | 27.4 µM | > 244 µM | > 8.9 |  | 
COc1ccc(C(=O)NNc2c(C)cccc2Cl)cc1 | > 275 µM | 5.74 µM | > 47.9 | 15.4 µM | > 275 µM | > 17.9 |  | 
CCc1ccc(C(=O)NNc2c(C)cccc2Cl)cc1 | 81.7 µM | 6.37 µM | 12.8 | 10.5 µM | 105 µM | 10 |  | 
O=C(NNc1c(Cl)cccc1Cl)c1ccccn1 |  | > 100 µM |  | > 100 µM |  |  |  | 
O=C(NNc1c(Cl)cccc1Cl)c1ccc([N+](=O)[O-])cc1 |  |  |  |  |  |  | Not Active | Not Active
COc1ccc(C(=O)NNc2c(Cl)cccc2Cl)cc1 | > 257 µM | 0.68 µM | > 378 | 1.36 µM | > 257 µM | > 189 |  | 
CCc1cccc(CC)c1NNC(=O)c1ccc(C(C)(C)C)cc1 |  | > 100 µM |  | > 100 µM |  |  |  | 
CCCc1ccc(C(=O)NNc2c(F)cccc2F)cc1 | > 276 µM | 27.4 µM | > 10.1 | 51.4 µM | > 276 µM | > 5.4 |  | 
CCc1ccc(C(=O)NNc2c(Cl)cccc2Cl)cc1 | > 259 µM | 0.94 µM | > 275 | 1.68 µM | > 259 µM | > 154 |  | 
COc1ccc(C(=O)NNc2c(Br)cccc2Br)cc1 | > 200 µM | 3.32 µM | > 60.2 | 2.63 µM | > 200 µM | > 76.1 |  | 
CCCc1ccc(C(=O)NNc2c(C)cccc2C)cc1 | > 283 µM | 0.95 µM | > 298 | 2.64 µM | > 283 µM | > 107 |  | 
COc1ccccc1C(=O)NNc1c(Br)cccc1Br | 109 µM | 54.2 µM | 2 | > 100 µM |  |  |  | 
O=C(NNc1c(Cl)cccc1Cl)c1cccs1 |  | > 100 µM |  | > 100 µM |  |  |  | 
CCOc1ccc(C(=O)NNc2c(Cl)cccc2Cl)cc1 | > 246 µM | 0.33 µM | > 746 | 0.37 µM | > 246 µM | > 665 |  | 
CCOc1ccc(C(=O)NNc2c(C)cccc2Cl)cc1 | > 262 µM | 0.39 µM | > 673 | 0.82 µM | > 262 µM | > 319 |  | 
COc1ccc(C(=O)NNc2c(F)cccc2F)cc1 | > 288 µM | 74 µM | > 3.9 | > 100 µM |  |  |  | 

SMILES | CC50 [1] | EC50 (Enterovirus A71 [2]; [6]) | selectivity ratio [3] | EC50 (Enterovirus A71 [4]; [7]) | CC50 (RD) | selectivity ratio [5] | EC50 (Enterovirus A71 [2]; vero) | EC50 (Enterovirus A71 [4]; rd)
CC(C)(C)c1ccc(C(=O)NNc2c(Cl)cccc2Cl)cc1 | 30.8 µM | 0.47 µM | 65.6 | 0.85 µM | 36.7 µM | 43.2 |  | 
COc1ccc(C(=O)NNc2c(C)cccc2C)cc1 | > 296 µM | 12.3 µM | > 24 | 29 µM | > 296 µM | > 10.2 |  | 
COc1ccccc1C(=O)NNc1c(Cl)cccc1Cl |  | > 100 µM |  | > 100 µM |  |  |  | 
O=C(NNc1c(Cl)cccc1Cl)c1ccccc1 |  | > 100 µM |  | > 100 µM |  |  |  | 
CCCc1ccc(C(=O)NNc2c(Cl)cccc2Cl)cc1 | > 248 µM | 0.42 µM | > 589 | 0.44 µM | > 248 µM | > 562 |  | 
N#Cc1ccc(C(=O)NNc2c(Cl)cccc2Cl)cc1 |  |  |  |  |  |  | Not Active | Not Active
CC(C)c1cccc(C(C)C)c1NNC(=O)c1ccc(C(C)(C)C)cc1 |  | > 100 µM |  | > 100 µM |  |  |  | 
CCCc1ccc(C(=O)NNc2c(C)cccc2Cl)cc1 | 80.2 µM | 0.92 µM | 87.2 | 2.16 µM | 113 µM | 52.4 |  | 
Cc1ccc(C(=O)NNc2c(C)cccc2Cl)cc1 | > 291 µM | 13 µM | > 22.5 | 26.9 µM | > 291 µM | > 10.8 |  | 
CCOc1ccc(C(=O)NNc2c(Br)cccc2Br)cc1 | > 193 µM | 0.37 µM | > 522 | 0.53 µM | > 193 µM | > 362 |  | 
CCOc1ccc(C(=O)NNc2c(F)cccc2F)cc1 | > 274 µM | 66.7 µM | > 4.1 | > 100 µM |  |  |  | 
O=C(NNc1c(Cl)cccc1Cl)c1cccc(Cl)c1 |  |  |  |  |  |  | Not Active | Not Active
Cc1cccc(C)c1NNC(=O)c1ccc(N(C)C)cc1 | > 282 µM | 0.29 µM | > 974 | 0.69 µM | > 282 µM | > 411 |  | 
O=C(NNc1c(Cl)cccc1Cl)c1ccc(Br)cc1 |  |  |  |  |  |  | Not Active | Not Active
Cc1cccc(Cl)c1NNC(=O)c1ccc(N(C)C)cc1 | 92.8 µM | 0.28 µM | 332 | 0.16 µM | 106 µM | 682 |  | 
CC(C)(C)c1ccc(C(=O)NNc2c(F)cccc2F)cc1 | 150 µM | 2.19 µM | 68.4 | 4.27 µM | 184 µM | 43 |  | 
O=C(NNc1c(Cl)cccc1Cl)c1ccc(F)cc1 |  |  |  |  |  |  | Not Active | Not Active
CCOc1ccc(NNC(=O)c2c(Cl)cccc2Cl)cc1 |  | > 100 µM |  | > 100 µM |  |  |  | 
O=C(NNc1c(Cl)cccc1Cl)c1ccc(Cl)cc1 |  | > 100 µM |  | > 100 µM |  |  |  | 
CCCc1ccc(C(=O)NNc2c(Br)cccc2Br)cc1 | > 194 µM | 3.54 µM | > 54.8 | 4.62 µM | > 194 µM | > 42 |  | 
Cc1ccc(C(=O)NNc2c(Cl)cccc2Cl)cc1 | > 271 µM | 1.28 µM | > 212 | 0.96 µM | > 271 µM | > 281 |  | 
CSc1ccc(C(=O)NNc2c(C)cccc2Cl)cc1 | 107 µM | 6.13 µM | 17.4 | 15.4 µM | 134 µM | 8.7 |  | 
Cc1ccc(C(=O)NNc2c(Br)cccc2Br)cc1 | 146 µM | 10.8 µM | 13.5 | 24.7 µM | 163 µM | 6.6 |  | 
